Laboratory results as given in ChEMBL document CHEMBL1139492, “Structure-activity relationships and effects on neuroactive steroid synthesis in a series of 2-phenylimidazo[1,2-a]pyridineacetamide peripheral benzodiazepine receptors ligands” (J Med Chem, 2005).

Columns and labels:
Translocator protein [1] = molecular target: T1, Translocator protein (Rattus norvegicus, UniProt P16257); assay: Inhibitory concentration against peripheral benzodiazepine receptor of rat ovary; assay type: tissue-based, Female gonad
Method in brief: (§1)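 Rat tissue (cerebral cortex, ovary) homogenised in 50 vol PBS pH 7.4 at 4 °C, spun at 40 000g for 30 min, washed, resuspended in 10 vol PBS. […] Filtration on polyethyleneimine-soaked GF/B filters, scintillation counting. […] Means of three experiments in duplicate; Ki reported.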

[2] = molecular target: GABA-A receptor; anion channel; assay: Inhibitory concentration of central benzodiazepine GABA-A receptor of rat cerebral cortex; assay type: tissue-based
Method in brief: (§2)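 Rat cerebral cortex homogenised in 50 vol ice-cold 50 mM Tris-HCl pH 7.4, spun twice at 20 000g for 10 min. Membranes (0.4–0.5 mg protein) incubated with [3H]flunitrazepam for 60 min at 0 °C. Rapid filtration on GF/B filters, scintillation counting. Nonspecific binding with 5 μM diazepam. Means of three experiments in duplicate; Ki reported.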

[3] = molecular target: Benzodiazepine receptors; peripheral & central (Rattus norvegicus) (UniProt O09028+P15431+P18506+P18508+P19969+P20236+P23574+P23576+P28471+P28473+P30191+P62813+P63079+P63138+Q91ZM7+Q9ES14+P16257); assay: Ratio of inhibition for peripheral benzodiazepine receptor of rat ovary and central benzodiazepine GABA-A receptor; assay type: tissue-based; parameters: scale not given here; settings: Female gonad
Translocator protein [4] = molecular target: T1, Translocator protein; assay: Displacement of [3H]PK11195 from peripheral benzodiazepine receptor of rat cerebral cortex; assay type: tissue-based; method in brief: as §1
Translocator protein [5] = molecular target: T1, Translocator protein; assay: Displacement of [3H]-PK11195 from peripheral benzodiazepine receptor of rat ovary; assay type: tissue-based, Female gonad; method in brief: as §1
Translocator protein [6] = molecular target: T1, Translocator protein; assay: Inhibitory concentration against peripheral benzodiazepine receptor of rat cerebral cortex; assay type: tissue-based; method in brief: as §1
[7] = molecular target: GABA-A receptor; anion channel; assay: Displacement of [3H]flunitrazepam from central benzodiazepine GABA-A receptor of rat cerebral cortex; assay type: tissue-based; method in brief: as §2

T1 sequence (P16257 whole entry, looked up): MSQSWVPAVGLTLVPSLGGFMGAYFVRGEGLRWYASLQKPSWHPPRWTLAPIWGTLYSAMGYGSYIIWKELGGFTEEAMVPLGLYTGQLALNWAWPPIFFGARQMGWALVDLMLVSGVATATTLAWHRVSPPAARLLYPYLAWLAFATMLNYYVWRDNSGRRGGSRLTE

Structure (SMILES) | IC50 (Translocator protein [1]) | pIC50 [2] | Selectivity index [3] | Ki (Translocator protein [4]) | Ki (Translocator protein [5]) | IC50 (Translocator protein [6]) | Ki [7]
CCCCCCN(CCCCCC)C(=O)Cc1c(-c2ccc(Cl)cc2)nc2c(Cl)cc(Cl)cn12 | 2610 nM | 5 | 0.584 | 222 nM | 1890 nM | 377 nM | 7750 nM
CCCCN(Cc1ccccc1)C(=O)Cc1c(-c2ccccc2)nc2c(Cl)cc(Cl)cn12 | 89.7 nM | 5 | 2.05 | 14.1 nM | 64.7 nM | 24.2 nM | 7010 nM
CCCN(CCC)C(=O)C(C)c1c(-c2ccc(Cl)cc2)nc2c(Cl)cc(Cl)cn12 (stereo unspecified) | 2680 nM | 5 | 0.572 | 701 nM | 1930 nM | 1200 nM | 7010 nM
CC(C)(C)N(Cc1ccccc1)C(=O)Cc1c(-c2ccc(Cl)cc2)nc2c(Cl)cc(Cl)cn12 | 18200 nM | 5 | -0.26 | 2100 nM | 12900 nM | 3440 nM | 7590 nM
CCCCN(CCCC)C(=O)Cc1c(-c2ccc(Cl)cc2)nc2ccc(Cl)cn12 | 6.73 nM | 7.051 | 1.12 | 1.69 nM | 4.77 nM | 3.27 nM | 68.9 nM
CCCCN(C(=O)Cc1c(-c2ccc(Cl)cc2)nc2ccc(Cl)cn12)c1ccccc1 | 11.6 nM | 6.133 | 1.8 | 0.884 nM | 8.82 nM | 1.5 nM | 506 nM
CCOC(=O)C1CCCN(C(=O)Cc2c(-c3ccc(Cl)cc3)nc3ccc(Cl)cn23)C1 (stereo unspecified) | 302 nM | 6.725 | -0.205 | 19.6 nM | 207 nM | 35.2 nM | 130 nM
CCCCN(C(=O)Cc1c(-c2ccc(Cl)cc2)nc2c(Cl)cc(Cl)cn12)c1ccccc1 | 4.8 nM | 5 | 3.32 | 7.84 nM | 3.65 nM | 13.3 nM | 6880 nM
CCOC(=O)C1CCCN(C(=O)Cc2c(-c3ccc(Cl)cc3)nc3c(Cl)cc(Cl)cn23)C1 (stereo unspecified) | 2530 nM | 5 | 0.597 | 79.8 nM | 1740 nM | 143 nM | 6880 nM
CCCCCCN(CCCCCC)C(=O)Cc1c(-c2ccc(Cl)cc2)nc2ccc(Cl)cn12 | 48.8 nM | 5.481 | 1.83 | 3.01 nM | 35.3 nM | 5.11 nM | 2560 nM
O=C(Cc1c(-c2ccc(Cl)cc2)nc2c(Cl)cc(Cl)cn12)NCc1ccccc1 |  | 5 |  | 98.8 nM |  | 169 nM | 7010 nM
CCCN(Cc1ccc([N+](=O)[O-])cc1)C(=O)Cc1c(-c2ccc(Cl)cc2)nc2c(Cl)cc(Cl)cn12 | 69.7 nM | 5 | 2.16 | 16 nM | 50.5 nM | 27.2 nM | 6880 nM
O=C(Cc1c(-c2ccccc2)nc2c(Cl)cc(Cl)cn12)Nc1ccncc1 | 4100 nM | 5 | 0.387 | 1240 nM | 2970 nM | 2100 nM | 7750 nM
O=C(Cc1c(-c2ccc(Cl)cc2)nc2c(Cl)cc(Cl)cn12)N1CCCC1 | 843 nM | 5 | 1.02 | 126 nM | 608 nM | 215 nM | 7010 nM
O=C(Cc1c(-c2ccccc2)nc2c(Cl)cc(Cl)cn12)N1CCc2ccccc2C1 | 231 nM | 5 | 1.64 | 23.6 nM | 164 nM | 38.7 nM | 6880 nM
CC(C(=O)N(C)C1CCCCC1)c1c(-c2ccc(Cl)cc2)nc2c(Cl)cc(Cl)cn12 (stereo unspecified) | 3070 nM | 5 | 0.513 | 2990 nM | 2210 nM | 5150 nM | 7010 nM
CCCCNC(=O)Cc1c(-c2ccc(Cl)cc2)nc2c(Cl)cc(Cl)cn12 | 290 nM | 5 | 1.54 | 170 nM | 170 nM | 390 nM | 6880 nM
O=C(Cc1c(-c2ccccc2)nc2c(Cl)cc(Cl)cn12)N1CCCCC1 | 1460 nM | 5 | 0.837 | 95.9 nM | 1030 nM | 157 nM | 7590 nM
O=C(Cc1c(-c2ccc(Cl)cc2)nc2c(Cl)cc(Cl)cn12)N1CCN(Cc2ccccc2)CC1 | 726000 nM | 5 | -1.86 | 12700 nM | 516000 nM | 20800 nM | 6880 nM
CN(CCc1ccccn1)C(=O)Cc1c(-c2ccc(Cl)cc2)nc2c(Cl)cc(Cl)cn12 | 5080 nM | 5 | 0.294 | 530 nM | 3690 nM | 899 nM | 7750 nM
O=C(Cc1c(-c2ccc(Cl)cc2)nc2c(Cl)cc(Cl)cn12)Nc1ccccc1 | 25.2 nM | 5 | 2.6 | 11.7 nM | 18.3 nM | 19.9 nM | 6880 nM
O=C(Cc1c(-c2ccccc2)nc2c(Cl)cc(Cl)cn12)N1CCCC1 |  | 5 | 0.029 | 757 nM | 6650 nM | 1240 nM | 6880 nM
CN(Cc1ccccc1)C(=O)Cc1c(-c2ccc(Cl)cc2)nc2c(Cl)cc(Cl)cn12 |  | 5 |  | 1.38 nM |  |  | 6880 nM
CCCCN(CCCC)C(=O)Cc1c(-c2ccc(Cl)cc2)nc2ccccn12 |  |  | 1.19 |  |  |  | 
CN(CCc1ccccn1)C(=O)Cc1c(-c2ccccc2)nc2c(Cl)cc(Cl)cn12 | 5060 nM | 5 | 0.296 | 1280 nM | 3670 nM | 2170 nM | 7750 nM
O=C(Cc1c(-c2ccccc2)nc2c(Cl)cc(Cl)cn12)NC1CCCCC1 | 1310 nM | 5 | 0.884 | 771 nM | 942 nM | 1320 nM | 7010 nM
CC(C(=O)N(C)Cc1ccccc1)c1c(-c2ccc(Cl)cc2)nc2c(Cl)cc(Cl)cn12 (stereo unspecified) | 11600 nM | 5 |  | 5770 nM | 8330 nM | 9890 nM | 7010 nM
O=C(Cc1c(-c2ccc(Cl)cc2)nc2c(Cl)cc(Cl)cn12)NC1CCCCC1 | 1050 nM | 5 | 0.977 | 140 nM | 749 nM | 229 nM | 7590 nM
